Rows were chosen to be rich in hits. Some 4.1% of all compounds tested hit in one or more screens of this group.
Mdm2-MdmX inh – disrupts the human Mdm2-MdmX interaction | SaOS-2 split-luciferase Mdm2/MdmX complementation, luminescence | inhibition, % at 8 µM | 3% of 330,000 active;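 active = inhibition of at least 50% at 8 µM in the primary screen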
Target sequence (O15151 whole entry, looked up): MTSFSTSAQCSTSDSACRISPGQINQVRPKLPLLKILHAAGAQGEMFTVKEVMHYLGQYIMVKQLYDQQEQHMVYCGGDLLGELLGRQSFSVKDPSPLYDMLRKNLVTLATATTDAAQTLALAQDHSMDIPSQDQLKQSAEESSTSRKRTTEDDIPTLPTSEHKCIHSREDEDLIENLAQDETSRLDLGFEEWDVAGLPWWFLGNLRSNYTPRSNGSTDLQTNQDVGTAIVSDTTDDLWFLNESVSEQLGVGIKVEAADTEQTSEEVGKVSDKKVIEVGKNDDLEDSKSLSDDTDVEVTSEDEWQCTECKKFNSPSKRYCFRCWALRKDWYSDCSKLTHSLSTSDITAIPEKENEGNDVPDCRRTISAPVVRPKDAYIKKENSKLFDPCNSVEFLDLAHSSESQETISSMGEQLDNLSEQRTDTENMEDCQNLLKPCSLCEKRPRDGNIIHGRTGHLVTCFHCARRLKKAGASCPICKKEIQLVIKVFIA
Target sequence (Q00987 whole entry, looked up): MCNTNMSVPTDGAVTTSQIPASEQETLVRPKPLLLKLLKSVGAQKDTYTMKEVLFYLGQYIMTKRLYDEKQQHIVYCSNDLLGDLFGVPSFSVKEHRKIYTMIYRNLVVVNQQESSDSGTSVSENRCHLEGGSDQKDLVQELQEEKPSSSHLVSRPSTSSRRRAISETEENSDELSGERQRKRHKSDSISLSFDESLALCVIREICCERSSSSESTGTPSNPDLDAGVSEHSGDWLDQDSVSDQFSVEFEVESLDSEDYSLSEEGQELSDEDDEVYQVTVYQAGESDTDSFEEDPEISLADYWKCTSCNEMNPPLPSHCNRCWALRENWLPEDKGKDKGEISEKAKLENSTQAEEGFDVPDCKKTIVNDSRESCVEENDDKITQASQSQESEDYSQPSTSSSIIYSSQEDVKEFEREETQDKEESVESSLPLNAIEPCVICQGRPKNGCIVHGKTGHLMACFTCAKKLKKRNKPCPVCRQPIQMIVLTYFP
UPR XBP1 act – adaptive UPR (XBP1) activation; CHO-XBP1 luciferase reporter, IRE1-XBP1 UPR activation, luminescence; percent of tunicamycin response, DMSO as zero; activation, % at 20 µM; 0.33% of 330,000 active; AID 463104;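 active = versus positive control, 20 µM dose yields 30% or more activation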;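 note: 100% = tunicamycin at 10 µg/mL and 0% = DMSO only wells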
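Material: CHO-XBP1 cells stably carrying IRE1-XBP1-driven luciferase reporter | Medium: F12 with 10% serum | Compound dosing: 20 µM single concentration, DMSO 1% | Incubation: Overnight seeding at 37 °C, 6 h compound treatment at 37 °C | Detection: Steady-Glo luminescence read | Read-out basis: % activation of reporter signal versus tunicamycin and DMSO controls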
CHOP UPR activ – activators of apoptotic arm of unfolded protein response (CHOP); 0.34% of 330,000 active; activation, % at 10 µM; CHO-CHOP luciferase reporter, UPR activation, luminescence; percent of tunicamycin response over DMSO baseline;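 active = at 10 µM dose, activation of 40% or more, normalized to positive control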;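 note: 100% = tunicamycin at 10 µg/mL and 0% = DMSO alone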
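assay system = CHO CHOP reporter cells | amount = 500 CHO-CHOP cells per well | buffer or medium = F12 with 10% FBS | incubation = 16-18 h cell attachment, then 6 h compound exposure, 37 °C | detection = luminescence read with Steady-Glo | read-out = percent activation relative to tunicamycin control | controls = tunicamycin high control, DMSO low control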
Apaf1 inhib – human Apaf-1 inhibition | O14727 | reconstituted apoptosome caspase-3 activity, DEVD-Rh110 fluorescence | inhibition, % at 20 µM | 0.71% of 330,000 active | AID 489030; active = inhibition of at least 40% at 20 µM;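 note: plate controls were DMSO wells for no effect and DEVD-CHO caspase inhibitor wells for full effect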
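System: Apoptosome proteins | Medium: Hepes pH 7.5 with detergent and BSA | Also added: Cytochrome c trigger plus (Z-DEVD)2-Rh110 caspase-3 substrate | Incubation: 30 min compound preincubation, 50 min activation, room temperature | Detection: Rhodamine 110 fluorescence at Ex 480/Em 540 nm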
UBC13 polyUb – inhibitors of human UBC13 polyubiquitin chain formation; P61088; TR-FRET; inhibition, % at 20 µM; 0.47% of 330,000 active; AID 485273; in the data active = inhibition above about 45%, passing the limit was not always enough
Mdm2-MdmX conf – human Mdm2/MdmX binding inhibition, confirmed | shares compounds with Mdm2-MdmX inh | luminescent assay | inhibition, % at 8 µM | 55% of 10,000 active; in the data active = inhibition above about 40%
Full FLuc ctr – counter-screen for Mdm2/MdmX inhibitors: full-length luciferase; shares compounds with Mdm2-MdmX inh; SaOS-2 full-length luciferase counterscreen, luminescence; inhibition, % at 8 µM; 77% of 6,200 active; AID 504607;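 active = mean inhibition at 8 µM reaching about 37%, which flags the compound as non-specific, limit read from the data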;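 note: p53-null SaOS-2 cells with luciferase driven by a doxycycline-inducible promoter; compound on cells about two nights before reading with doxycycline added after day one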
Active calls of the source: *; nt = no result given; + = active, no number.

SMILES	Mdm2-MdmX inh	UPR XBP1 act	CHOP UPR activ	Apaf1 inhib	UBC13 polyUb	Mdm2-MdmX conf	Full FLuc ctr
Cc1c(NC(=S)NNC(=O)CCC(=O)O)c(=O)n(-c2ccccc2)n1C	13	-2	-1	-15	-9	nt	nt
CC(C)(C)c1nc(NC(=O)Nc2ccccc2)sc1Br	66*	6	1	25	-9	4	nt
O=C(NCc1ccco1)C1CCN(C(=O)c2ccc(Cl)cc2Cl)CC1	-12	0	-2	1	4	nt	nt
COc1ccc(S(=O)(=O)NCc2ccccn2)cc1NC(=O)c1ccccc1	45	-1	-1	3	1	nt	nt
O=C(Cc1sc(-c2ccccc2)nc1-c1ccccc1)Nc1ccc(Cl)cc1	59*	-2	3	12	-14	6	nt
O=c1cccc2n1Cc1cc3ccccc3nc1-2	-59	1	4	-2	22	nt	nt
Nc1nonc1-n1nnc(C(=O)N/N=C/c2ccc(OCc3ccccc3)cc2)c1CNc1ccccc1	77*	15	4	-1	-14	10	nt
CCCCc1ccc(NC(=O)CSc2nc(=O)n(CCN(CC)CC)c3c2CCCC3)cc1	87*	1	2	39	7	54*	62*
CC(Nc1cc(N2CCN(C(=O)C(C)(C)C)CC2)ccc1[N+](=O)[O-])c1ccccc1 (configuration not stated)	31	5	0	11	-17	nt	nt
C=CCn1c(SCC(=O)NC2CCCc3ccccc32)nnc1-c1ccncc1 (configuration not stated)	7	-3	2	11	-18	nt	nt
CCOc1ccc2nc(C)cc(Nc3cccc([N+](=O)[O-])c3)c2c1	100*	9	2	-7	22	100*	51*
Cc1cc(/C=N/NC(=O)c2cccs2)c(C)n1-c1ccccc1	93*	-4	-3	19	-1	88*	93*
O=C(NC(=S)NCC1CCCO1)c1ccc(Cl)cc1Cl (configuration not stated)	-32	5	4	0	-6	nt	nt
COc1ccc(OC[C@@H](O)CNC(=O)c2cccc3c2C(=O)c2ccc(-c4ccc(F)cc4OCc4ccccc4)cc2S3(=O)=O)cc1	13	-1	5	4	-38	nt	nt
CNc1nc(SC(C)C(=O)Nc2ccc(Cl)c(Cl)c2)nc(N2CCOCC2)n1 (configuration not stated)	37	1	0	5	-5	nt	nt
N#Cc1c(-c2ccncc2)cc(-c2ccc(F)cc2)nc1N	16	2	1	6	15	nt	nt
Cc1ccc(-c2nc(NCCCO)c3ccccc3n2)cc1	-14	-1	0	0	-4	nt	nt
Cc1cc2[nH]c3c(c[n+](C)c4ccccc34)c2cc1C	101*	-1	6	28	64*	100*	51*
COc1ccc(-c2cc3nc4n(c(=O)c3s2)CCC4)cc1	34	-6	-8	-10	16	nt	nt
CN1CCN(NC(=O)c2ccc(Br)s2)CC1	13	-1	0	-20	18	nt	nt
Cc1cccc(-n2ncc3c(N(C)C4CCCCC4)ncnc32)c1	90*	-8	-9	20	12	87*	84*
COc1ccccc1N(CC(=O)N/N=C/c1c(O)ccc2ccccc12)S(C)(=O)=O	77*	-2	-3	3	-4	77*	26
CCn1cc(CN2CCCC(C(=O)Nc3cccc(-c4cc5ccccc5[nH]4)c3)C2)c(C)n1 (configuration not stated)	19	1	5	34	19	nt	nt
CN(C)/C=C/c1c([N+](=O)[O-])c2ccc(O)cc2n1-c1ccccc1	61*	-2	-1	11	-195	68*	54*
Cc1cc(OCC(=O)Nc2ccc(CN3CCOCC3)cc2)c2c(C)c(C)c(=O)oc2c1	58*	-6	0	7	23	24	nt
SMILES	Mdm2-MdmX inh	UPR XBP1 act	CHOP UPR activ	Apaf1 inhib	UBC13 polyUb	Mdm2-MdmX conf	Full FLuc ctr
O=C1OC(c2ccc(F)cc2)=C/C1=C\c1ccc(O)cc1	5	5	3	-8	-17	nt	nt
O=C(NN=C(c1ccccc1)c1ccccn1)c1ccccc1	91*	-1	19	18	-27	58*	27
CC(C)C(=O)N1CCN(c2ccc(NC(=O)c3ccc4c(c3)OCCO4)cc2Cl)CC1	60*	-2	6	-10	5	80*	65*
O=C(c1cccc(C(F)(F)F)c1)N(c1ccccn1)C1CCCCC1	1	-5	-1	1	7	nt	nt
CCOC(=O)N1CCC(NC(=O)c2ccc3c(c2)N=C(CC)c2cc(C)ccc2S3)CC1	61*	-4	-1	12	-4	69*	52*
CCN(CC)CCn1c(=N)n(CC(O)COc2cccc(C)c2)c2ccccc21 (configuration not stated)	48	-2	-1	25	16	nt	nt
COc1cccc(-c2nn(-c3ccccc3)cc2CN(C)C(C)c2ccon2)c1 (configuration not stated)	19	1	-3	3	-5	nt	nt
Nc1nonc1-n1nnc(C(=O)N/N=C/c2ccc(F)cc2)c1-c1ccc2c(c1)OCO2	59*	3	-2	6	-1	-9	nt
CC(C)C[C@H](CO)N(Cc1ccccc1)S(=O)(=O)N(Cc1ccccc1)[C@@H](CO)CC(C)C	91*	25	3	30	7	10	nt
CCN(c1ccccc1)S(=O)(=O)c1cc(NC(=O)Nc2ccccc2C#N)ccc1Cl	-34	0	0	13	-4	nt	nt
O=S(=O)(NC1CCCC1)c1ccc(S(=O)(=O)NC2CCCC2)cc1	25	-5	-2	-14	11	nt	nt
Cc1cccc2sc(N(CCCN(C)C)C(=O)CCc3ccccc3)nc12	60*	3	4	13	29	23	nt
O=C(Nc1cc(S(=O)(=O)Nc2ccc(Cl)cc2)ccc1N1CCCCC1)c1ccc(F)cc1Cl	67*	8	0	12	-2	21	nt
O=C(CSc1cn(CCNC(=O)c2cccs2)c2ccccc12)NC1CCCC1	11	0	-2	5	-8	nt	nt
COc1ccc(C2=CC(=O)CC(c3ccc(OC)cc3)C2)cc1 (configuration not stated)	-32	1	2	12	-7	nt	nt

From PubChem BioAssay
